Assays:
[1] = Selectivity index, CTD50 for MDCK cells to EC50 for influenza A virus (A/California/07/09(H1N1)) pdm09 infected in MDCK cells; assay type: toxicity, cell-based; conditions: dog; for selectivity ratio: read-out: Selectivity Index; for Selectivity Index: mdck
[2] = Antiviral activity against influenza A virus (A/California/07/09(H1N1)) pdm09 infected in MDCK cells assessed as decrease in virus titer by hemagglutination assay in presence of 1% suspension of chicken erythrocytes; assay type: functional, Influenza A virus (A/California/07/2009(H1N1)); conditions: read-out: CD50 (the source's name)
In short: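 MDCK cells were pre-treated for 1 h at 37 °C with serial twofold compound dilutions in MEM containing 2 mM arginine, 2 mM glutamine and 2 μg/mL trypsin, then infected. Untreated infected cells served as control. Virus yield in the supernatant was read by end-point dilution hemagglutination. ED50 was the concentration giving a two-fold drop in virus production versus control. Values are means.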

MDCK = experiment: Cytotoxicity against MDCK cells assessed as reduction in cell viability after 48 hrs by MTT assay; assay type: cell-based, Canis lupus familiaris
In short: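 Compounds were taken from 5 mg/mL DMSO stocks and diluted twofold in MEM. They were applied to washed, serum-free MDCK monolayers (grown in MEM with 5% fetal calf serum) for 48 h at 37 °C. Cells were then PBS-washed and given 0.5 mg/mL MTT for 60 min at 37 °C in 5% CO2. Formazan was dissolved in DMSO and read at 535 nm. CTD50 was estimated from these readings. Values are means.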

SMILES	selectivity ratio [1]	CC50 ([2]; Influenza A virus, pdm09, MDCK)	EC50 (MDCK)	Selectivity Index [1]	CC50 [2]
COC(=O)[C@H](Cc1ccccc1)NC(=O)[C@H]1O[C@@H](O[C@H]2[C@H](O[C@H]3CC[C@]4(C)[C@H]5C(=O)C=C6[C@@H]7C[C@@](C)(C(=O)N[C@@H](Cc8ccccc8)C(=O)OC)CC[C@]7(C)CC[C@@]6(C)[C@]5(C)CC[C@H]4C3(C)C)O[C@H](C(=O)N[C@@H](Cc3ccccc3)C(=O)OC)[C@@H](O)[C@@H]2O)[C@H](O)[C@@H](O)[C@@H]1O	28	133 µM	–	–	–
COC(=O)[C@H](Cc1ccc(O)cc1)NC(=O)[C@H]1O[C@@H](O[C@H]2[C@H](O[C@H]3CC[C@]4(C)[C@H]5C(=O)C=C6[C@@H]7C[C@@](C)(C(=O)N[C@@H](Cc8ccc(O)cc8)C(=O)OC)CC[C@]7(C)CC[C@@]6(C)[C@]5(C)CC[C@H]4C3(C)C)O[C@H](C(=O)N[C@@H](Cc3ccc(O)cc3)C(=O)OC)[C@@H](O)[C@@H]2O)[C@H](O)[C@@H](O)[C@@H]1O	18	160 µM	–	–	–
CC[C@H](C)[C@H](NC(=O)[C@H]1O[C@@H](O[C@H]2[C@H](O[C@H]3CC[C@]4(C)[C@H]5C(=O)C=C6[C@@H]7C[C@@](C)(C(=O)N[C@H](C(=O)OC)[C@@H](C)CC)CC[C@]7(C)CC[C@@]6(C)[C@]5(C)CC[C@H]4C3(C)C)O[C@H](C(=O)N[C@H](C(=O)OC)[C@@H](C)CC)[C@@H](O)[C@@H]2O)[C@H](O)[C@@H](O)[C@@H]1O)C(=O)OC	6	16.4 µM	–	–	–
COC(=O)[C@H](Cc1ccccc1)NC(=O)[C@H]1O[C@@H](O[C@H]2[C@H](O[C@H]3CC[C@]4(C)[C@H]5C(=O)C=C6[C@@H]7C[C@@](C)(C(=O)O)CC[C@]7(C)CC[C@@]6(C)[C@]5(C)CC[C@H]4C3(C)C)O[C@H](C(=O)N[C@@H](Cc3ccccc3)C(=O)OC)[C@@H](O)[C@@H]2O)[C@H](O)[C@@H](O)[C@@H]1O	61	262 µM	–	–	–
COC(=O)[C@H](Cc1ccc(O)cc1)NC(=O)[C@H]1O[C@@H](O[C@H]2[C@H](O[C@H]3CC[C@]4(C)[C@H]5C(=O)C=C6[C@@H]7C[C@@](C)(C(=O)O)CC[C@]7(C)CC[C@@]6(C)[C@]5(C)CC[C@H]4C3(C)C)O[C@H](C(=O)N[C@@H](Cc3ccc(O)cc3)C(=O)OC)[C@@H](O)[C@@H]2O)[C@H](O)[C@@H](O)[C@@H]1O	38	255 µM	–	–	–
COC(=O)[C@@H](NC(=O)[C@H]1O[C@@H](O[C@H]2[C@H](O[C@H]3CC[C@]4(C)[C@H]5C(=O)C=C6[C@@H]7C[C@@](C)(C(=O)O)CC[C@]7(C)CC[C@@]6(C)[C@]5(C)CC[C@H]4C3(C)C)O[C@H](C(=O)N[C@H](C(=O)OC)C(C)C)[C@@H](O)[C@@H]2O)[C@H](O)[C@@H](O)[C@@H]1O)C(C)C	5	29.1 µM	–	–	–
COC(=O)[C@H](Cc1c[nH]cn1)NC(=O)[C@H]1O[C@@H](O[C@H]2[C@H](O[C@H]3CC[C@]4(C)[C@H]5C(=O)C=C6[C@@H]7C[C@@](C)(C(=O)O)CC[C@]7(C)CC[C@@]6(C)[C@]5(C)CC[C@H]4C3(C)C)O[C@H](C(=O)N[C@@H](Cc3c[nH]cn3)C(=O)OC)[C@@H](O)[C@@H]2O)[C@H](O)[C@@H](O)[C@@H]1O	15	298 µM	–	–	–
COC(=O)C[C@H](NC(=O)[C@H]1O[C@@H](O[C@H]2[C@H](O[C@H]3CC[C@]4(C)[C@H]5C(=O)C=C6[C@@H]7C[C@@](C)(C(=O)O)CC[C@]7(C)CC[C@@]6(C)[C@]5(C)CC[C@H]4C3(C)C)O[C@H](C(=O)N[C@@H](CC(=O)OC)C(=O)OC)[C@@H](O)[C@@H]2O)[C@H](O)[C@@H](O)[C@@H]1O)C(=O)OC	1	37.3 µM	–	–	–
CC1(C)[C@@H](O[C@@H]2O[C@H](C(=O)N[C@@H](CSCc3ccccc3)C(=O)O)[C@@H](O)[C@H](O)[C@H]2O[C@@H]2O[C@H](C(=O)N[C@@H](CSCc3ccccc3)C(=O)O)[C@@H](O)[C@H](O)[C@H]2O)CC[C@]2(C)[C@H]3C(=O)C=C4[C@@H]5C[C@@](C)(C(=O)O)CC[C@]5(C)CC[C@@]4(C)[C@]3(C)CC[C@@H]12	71	248 µM	–	–	–
CC1(C)[C@@H](O[C@@H]2O[C@H](C(=O)N[C@@H](CCCCNC(=O)OCc3ccccc3)C(=O)O)[C@@H](O)[C@H](O)[C@H]2O[C@@H]2O[C@H](C(=O)N[C@@H](CCCCNC(=O)OCc3ccccc3)C(=O)O)[C@@H](O)[C@H](O)[C@H]2O)CC[C@]2(C)[C@H]3C(=O)C=C4[C@@H]5C[C@@](C)(C(=O)O)CC[C@]5(C)CC[C@@]4(C)[C@]3(C)CC[C@@H]12	3	155 µM	–	–	–
CC1(C)[C@@H](O[C@@H]2O[C@H](C(=O)N[C@@H]3O[C@H](CO)[C@@H](O)[C@H](O)[C@H]3O)[C@@H](O)[C@H](O)[C@H]2O[C@@H]2O[C@H](C(=O)N[C@@H]3O[C@H](CO)[C@@H](O)[C@H](O)[C@H]3O)[C@@H](O)[C@H](O)[C@H]2O)CC[C@]2(C)[C@H]3C(=O)C=C4[C@@H]5C[C@@](C)(C(=O)O)CC[C@]5(C)CC[C@@]4(C)[C@]3(C)CC[C@@H]12	36	259 µM	–	–	–
COC(=O)C[C@H](NC(=O)[C@H]1O[C@@H](O[C@H]2[C@H](O[C@H]3CC[C@]4(C)[C@H]5C(=O)C=C6[C@H]7C[C@@](C)(C(=O)O)CC[C@]7(C)CC[C@@]6(C)[C@]5(C)CC[C@H]4C3(C)C)O[C@H](C(=O)N[C@@H](CC(=O)OC)C(=O)OC)[C@@H](O)[C@@H]2O)[C@H](O)[C@@H](O)[C@@H]1O)C(=O)OC	4	38 µM	–	–	–
COC(=O)C[C@H](NC(=O)[C@H]1O[C@@H](O[C@H]2[C@H](O[C@H]3CC[C@]4(C)[C@H]5C(=O)C=C6[C@H]7C[C@@](C)(C(=O)O)CC[C@]7(C)CC[C@@]6(C)[C@]5(C)CC[C@H]4C3(C)C)O[C@H](C(=O)N[C@@H](CC(=O)OC)C(=O)O)[C@@H](O)[C@@H]2O)[C@H](O)[C@@H](O)[C@@H]1O)C(=O)O	12	58.3 µM	–	–	–
COC(=O)[C@@]1(C)CC[C@]2(C)CC[C@]3(C)C(=CC(=O)[C@@H]4[C@@]5(C)CC[C@H](O[C@@H]6O[C@H](CO)[C@@H](O)[C@H](O)[C@H]6O[C@@H]6O[C@H](CO)[C@@H](O)[C@H](O)[C@H]6O)C(C)(C)[C@@H]5CC[C@]43C)[C@@H]2C1	5	371 µM	–	–	–
CC1(C)[C@@H](O[C@@H]2O[C@H](C(=O)O)[C@@H](O)[C@H](O)[C@H]2O[C@@H]2O[C@H](C(=O)O)[C@@H](O)[C@H](O)[C@H]2O)CC[C@]2(C)C3=CC=C4[C@@H]5C[C@@](C)(C(=O)O)CC[C@]5(C)CC[C@@]4(C)[C@]3(C)CC[C@@H]12	10	21.4 µM	–	–	–
CC1(C)[C@@H](OC2O[C@H](C(=O)O)[C@@H](O)[C@H](O)[C@H]2O[C@@H]2O[C@H](C(=O)O)[C@@H](O)[C@H](O)[C@H]2O)CC[C@]2(C)[C@H]3C(=O)C=C4C5C[C@@](C)(C(=O)O)CC[C@]5(C)CC[C@@]4(C)[C@]3(C)CC[C@@H]12 (single isomer, unassigned) [GLYCYRRHIZIN]	–	–	15.2 µM	3	47.5 µM
CC1(C)[C@@H](O[C@H]2O[C@H](C(=O)O)[C@@H](O)[C@H](O)[C@H]2O[C@@H]2O[C@H](C(=O)O)[C@@H](O)[C@H](O)[C@H]2O)CC[C@]2(C)[C@H]3C(=O)C=C4[C@@H]5C[C@@](C)(C(=O)O)CC[C@]5(C)CC[C@@]4(C)[C@]3(C)CC[C@@H]12 [GLYCYRRHIZIN]	–	–	365 µM	1	365 µM
CC(N)C12CC3CC(CC(C3)C1)C2 (stereo not drawn) [RIMANTADINE]	5	334 µM	–	–	–
